A selection: hits, their analogues and other compounds. The true share with any hit is near 1.7%.
IDE act: activators of human insulin-degrading enzyme in cells. 340,000 tested, 0.073% active. HEK cells, FAbeta-B cleavage, fluorescence polarization; 0% vehicle, 100% cell-free pure enzyme wells. activation, % at 5.96 µM. P14735;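 active means activation above the mean of all tested compounds plus 3 SD, set per screening campaign, cut at about 17% in these data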
CSN deneddyl inh: blocks human CSN-mediated cullin deneddylation | Q92905 | Purified CSN, SCF-Nedd8-OG deneddylation, fluorescence polarization | inhibition, % at 12.5 µM | 360,000 tested, 0.38% active | AID 651999;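 active means pattern-corrected inhibition above about 35%, with an unprinted fluorescence ratio check between 0.5 and 1.5, limit read from the data, passing the limit was not always enough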;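 further: 0% = enzyme with substrate and 100% = substrate without enzyme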
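Test system: Human Csn5 produced in HEK293T cells | Compound: 12.5 µM single point | Times: 90 min, room temperature | Signal: Fluorescence polarization readout | Read-out basis: % inhibition of substrate cleavage by Csn5 | Controls: no-enzyme wells high, enzyme-with-substrate wells low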
TPT1 inh: inhibitors of Candida albicans tRNA 2'-phosphotransferase TPT1. recombinant caTPT1, FP RNA substrate dephosphorylation. inhibition, % at 5 µM. 300,000 tested, 0.81% active;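 active means inhibition above the mean of all tested compounds plus 3 SD, set per screening campaign, cut at about 24% in these data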;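 further: plate controls were DMSO alone for no effect and ferristatin control at 100 nM for full effect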
HNF4A DNA FP: change in binding of human HNF4 alpha to DNA; P41235; HNF4a-FITC DNA binding, fluorescence polarization, 1 h; activity change, % at 10 µM; 360,000 tested, 0.3% active; AID 1224865; in the data active means activity change above about 30%, passing the limit was not always enough
IDE cell inh: inhibitors of human insulin-degrading enzyme in cells; inhibition, % at 5.59 µM; HEK cells, FAbetaB cleavage, fluorescence polarization; 320,000 tested, 0.41% active;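 active means percent inhibition above the average of all tested compounds plus 3 SD, set per screening campaign, cut at about 16% in these data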;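 further: IDE supplied by intact live HEK cells; FP after avidin binding of uncleaved biotin substrate so inhibition keeps polarization high; 0% = DMSO wells and 100% = 60 µM reference IDE inhibitor Ii1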
Rpn11 block: inhibitors of human proteasome Rpn11 | human 26S proteasome, Ub4-pepOG fluorescence polarization; 20S core pre-blocked with epoxomicin | 360,000 tested, 0.59% active | calls only at 20 µM;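 active means inhibition at 20 µM, scaled to each plate's controls, above about 33%, limit read from the data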
Target sequence (O00487 whole entry, looked up): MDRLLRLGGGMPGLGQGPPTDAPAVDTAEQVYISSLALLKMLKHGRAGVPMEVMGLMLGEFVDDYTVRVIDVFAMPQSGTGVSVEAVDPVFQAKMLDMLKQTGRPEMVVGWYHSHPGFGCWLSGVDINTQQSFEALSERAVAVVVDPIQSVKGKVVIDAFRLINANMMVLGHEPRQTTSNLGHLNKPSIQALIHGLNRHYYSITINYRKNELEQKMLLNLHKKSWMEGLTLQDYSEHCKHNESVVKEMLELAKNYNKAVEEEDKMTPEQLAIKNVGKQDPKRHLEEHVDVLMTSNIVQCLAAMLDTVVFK
caTPT1 confirm: confirmation of Candida albicans TPT1 inhibitors | AID 2149 | shares compounds with TPT1 inh | recombinant caTPT1, fluorescence polarization, RNase T1 coupled | inhibition, % at 5 µM | 2,400 tested, 74% active;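 active means inhibition above the primary screen limit, the mean inhibition of all tested compounds plus 3 SD, cut at about 25% in these data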
RNase T1 inh: counter-screen for TPT1 inhibitors: inhibitors of Aspergillus oryzae RNase T1. shares compounds with TPT1 inh. RNase T1 cleavage, fluorescence polarization, 1536-well. inhibition, % at 5 µM. 2,400 tested, 83% active. AID 2153;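 active means inhibition above the solvent-only control well mean plus 3 SD, limit set per screening run, cut at about 23% in these data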;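 further: plate controls were DMSO wells with enzyme for no effect and wells without RNase T1 for full effect; inhibitors block cleavage so intact labeled substrate keeps polarization high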
Target sequence (P00651 whole entry, looked up): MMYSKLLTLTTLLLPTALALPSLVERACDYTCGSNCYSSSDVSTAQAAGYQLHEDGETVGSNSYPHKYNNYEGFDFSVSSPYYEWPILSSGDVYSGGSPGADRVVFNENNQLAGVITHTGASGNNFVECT
* marks the source's active call; other numbers are inactive results; i = inactive; · = not tested or not shown; + = active, no number.

SMILES | IDE act | CSN deneddyl inh | TPT1 inh | HNF4A DNA FP | IDE cell inh | Rpn11 block | caTPT1 confirm | RNase T1 inh
CC(NC(=O)C(=O)N/N=C\c1ccc([N+](=O)[O-])cc1)c1ccccc1 (configuration not stated) | 0.0 | -7.5 | -3.4 | 0.4 | 4.0 | i | · | ·
COC1=C/C(=C/c2c(N)n3c(nc2=O)sc2cc(S(C)(=O)=O)ccc23)C=CC1=O | -44.8 | 116.3 | 54.3* | 95.7* | 7.7 | · | 146.5* | 143.0*
COc1ccc(OC)c(Nc2nc(-c3sc(NC(=O)c4ccccc4)nc3C)cs2)c1 | · | · | 35.8* | · | 0.5 | · | · | ·
CC1=NN(c2ccccc2)C(=O)C1C=Nc1ccc(N(C)C)cc1 (configuration not stated) | · | 10.5 | 41.9* | 2.9 | 3.1 | i | 66.8* | 76.6*
COc1ccc(OC)c(/C=C2\SC(=S)N(C(C(=O)O)c3ccccc3)C2=O)c1 (configuration not stated) | -15.7 | 22.8 | 65.5* | 10.2 | 6.9 | · | 61.1* | 71.7*
O=C(CSc1nccc(=O)[nH]1)N1N=C2/C(=C/c3ccco3)CCCC2C1c1ccco1 (configuration not stated) | 6.0 | 27.9 | 4.3 | -13.8 | 9.9 | i | · | ·
COc1ccc(C)cc1Nc1n[n+](-c2ccccc2)c(-c2ccc(NC(C)=O)cc2)s1 | -3.7 | 4.0 | 6.4 | 7.7 | 1.3 | i | · | ·
Cc1ccc(OCCNC(=O)c2cc(-n3cnnc3)ccc2Cl)cc1C | 3.1 | -2.4 | 0.9 | 4.0 | -1.3 | i | · | ·
Cc1nc(Cc2nnc(SC(C)C(=O)N3c4ccccc4NC(=O)C3(C)C)o2)cs1 (configuration not stated) | 20.2* | 0.7 | · | 0.6 | -6.3 | i | · | ·
CC1CC(C)CN(C(=O)COC(=O)CCc2nc3ccccc3c(=O)[nH]2)C1 (configuration not stated) | 1.6 | 6.2 | -1.2 | 4.1 | 6.0 | i | · | ·
CC(=O)Nc1ccc(Nc2c3c4c(cccc4n(C)c2=O)C(=O)c2ccccc2-3)cc1 | 5.8 | -70.7 | -72.7 | -126.3 | 3.4 | i | · | ·
NC(=S)N1N=C(c2ccccc2)CC1=O | 4.6 | -1.7 | · | -2.9 | · | i | · | ·
CC(NC(=O)/C(C#N)=C/c1ccc([N+](=O)[O-])o1)c1ccccc1 (configuration not stated) | -2.7 | 18.2 | 22.9 | 12.7 | 5.7 | i | · | ·
COc1ccc(CCC(=O)NCc2cn3ccsc3n2)cc1 | -8.3 | -4.8 | 2.2 | -2.4 | 1.9 | i | · | ·
COc1ccc(Cc2nc3ccccc3n2CC(=O)N/N=C/c2ccc(C)cc2O)cc1OC | -0.8 | 59.5* | -1.6 | 39.1* | 2.6 | i | · | ·
CN1/C(=C/C2CC(=O)N(c3cccc4ccccc34)C2=O)C(C)(C)c2ccccc21 (configuration not stated) | -8.9 | 18.6 | 37.5* | 17.6 | 4.2 | · | 54.5* | 67.9*
c1ccc(NC2=Nc3cccc4cccc2c34)cc1 | 4.1 | 10.4 | 14.1 | 6.1 | -0.3 | i | · | ·
CC1=C(C(=O)N2CCCCCC2)CC(CC(=O)NC2CCCCC2)C(=O)N1Cc1ccccc1 (configuration not stated) | · | 116.7* | · | -3.9 | · | i | · | ·
Cc1cccc(N2CCN(C(=O)c3ccc4c(c3)NC(=O)C(CSCc3ccc(F)cc3)N4)CC2C)c1 (configuration not stated) | · | · | 122.1* | · | -5.1 | · | 61.9* | 74.3*
COc1cc(NC(=O)C/C(C)=N/NC(=O)c2ccccn2)c(OC)cc1Cl | 1.2 | 0.7 | -0.3 | 2.7 | -1.7 | i | · | ·
CCOc1cc(/C=N\NC(=O)OC)ccc1OC(=O)c1ccco1 | 4.5 | -2.7 | -5.0 | 1.8 | 0.6 | i | · | ·
O=C(COC(=O)c1cc(S(=O)(=O)N2CCOCC2)ccc1Cl)NCc1ccco1 | 5.2 | 4.4 | 2.5 | 14.4 | 3.8 | i | · | ·
CC(=O)N1CCSc2ccc(S(=O)(=O)NCc3ccccc3)cc21 | -1.0 | -0.3 | -1.5 | -0.1 | 2.3 | i | · | ·
O=C(NC(Cc1ccccc1)C(=O)O)/C(=C\c1cccc([N+](=O)[O-])c1)NC(=O)c1ccco1 (configuration not stated) | 6.0 | -0.1 | -0.9 | -0.5 | 3.1 | i | · | ·
COc1cccc(N2C(=O)C(CC(=O)Nc3ccccc3)N(C3CCCCC3)C2=O)c1 (configuration not stated) | -0.1 | 0.9 | -3.5 | 2.5 | 0.2 | i | · | ·
SMILES | IDE act | CSN deneddyl inh | TPT1 inh | HNF4A DNA FP | IDE cell inh | Rpn11 block | caTPT1 confirm | RNase T1 inh
O=C(NNc1ncnc2c1cnn2-c1ccc(F)cc1)c1ccco1 | 6.0 | -1.0 | -2.1 | 4.2 | -1.0 | i | · | ·
O=C1CSC(=S)N1N=Cc1ccc(OCc2ccccc2)cc1 | · | 3.4 | · | 3.2 | · | i | · | ·
O=C(c1ccc(Br)o1)N1CCC(Cc2ccccc2)CC1 | -4.8 | 93.1* | 0.6 | 4.9 | 4.3 | i | · | ·
CNC(=O)c1ccc(-c2sc3nc(N4CCOCC4)c4c(c3c2N)CC(C)(C)OC4)o1 | 3.8 | -1.4 | -0.3 | 2.5 | 3.2 | i | · | ·
CCOC(=O)c1c(NC(=O)CSc2nnc(C)s2)sc2c1CCN(C)C2 | -8.7 | 42.6* | 98.1* | 73.4* | 3.9 | · | 96.9* | 102.7*
C/C(CC(=O)Nc1ccc(N(C)C)cc1)=N\NC(=O)c1ccncc1 | 18.4* | -3.9 | -3.1 | 4.1 | 1.0 | i | · | ·
N#C/C(=C/c1ccc(N2CCCCCC2)o1)c1cccc(F)c1 | -20.9 | 12.8 | 160.3* | 97.5 | 1.8 | · | 176.7* | 163.5*
Cc1ccc(NC(=O)/C(C#N)=C/c2cn(CC(=O)NCc3ccco3)c3ccccc23)cc1C | 3.2 | 9.5 | 28.9* | 27.4 | -0.4 | · | 66.9* | 79.6*
Cn1c(CN2CCCC2)nc2cc(NC(=O)COc3ccc(Cl)cc3)ccc21 | -7.9 | 0.7 | 59.7* | -1.6 | 1.4 | i | 6.9 | 11.5
COC(=O)c1ccc2nc(-c3ccc(C)cc3)c(CC3CCCCC3)n2c1 | · | 4.6 | · | 11.6 | · | i | · | ·
COc1ccc(NC(=O)CCc2nc3ccccc3[nH]2)cc1 | 3.3 | -5.3 | -3.2 | -2.3 | 0.6 | i | · | ·
CN(C(=O)COC(=O)c1ccc(NS(=O)(=O)c2cccs2)cc1)C1CCCCC1 | -0.1 | -6.4 | -1.9 | 2.4 | -4.4 | i | · | ·
Fc1cccc(Cc2c(-c3ccco3)nc3c(Cl)cc(C(F)(F)F)cn23)c1 | · | 8.2 | · | 8.1 | · | i | · | ·
O=C(/C=C/c1ccc2ccccc2n1)c1cc(Br)ccc1O | -1.7 | 16.9 | 42.8* | 28.7 | 1.3 | · | 15.9 | 22.8*
COc1ccc(C)cc1Nc1n[n+](-c2ccccc2)c(-c2cc([N+](=O)[O-])cc(OC)c2O)s1 | -6.4 | 73.0 | 24.2* | 206.9 | -5.4 | · | 119.6* | 120.2*
Cc1ccccc1N1CC(=O)N(c2ccccc2C)CC1=O | -0.8 | -7.3 | -2.5 | -0.8 | -3.6 | i | · | ·

Source: PubChem BioAssay
